Source: PubChem (SRMLSC)
bCat KO growth: beta-catenin-lacking colon tumor cell growth suppression. actives 1.5% (n = 140,000). HCT116 beta-catenin knockout viability, CellTiter-Glo, 60 h; stronger effect = lower value. viability, % at 10 µM. AID 818;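 active = viability at or under a set limit, the compound median less 4 SD, cut at about 6% in these data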
H69AR inhibit: blocks growth of human H69AR lung tumor cells. actives 6% (n = 85,000). AID 598. H69AR lung tumor viability, ATP luminescence, 72 h; stronger effect = lower value. viability, % at 10 µM;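 active = viability at or below 40%; inactive = viability above 40%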;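 note: multidrug resistant small cell line overexpressing MRP-1 efflux transporter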
PTEN del growth: growth suppressors of cells with PTEN tumor suppressor deletion; HCT116 PTEN-null viability, CellTiter-Glo, 60 h; stronger effect = lower value; viability, % at 10 µM; actives 1.2% (n = 140,000);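 active = viability at or below a set limit, 4 SD under the median of all tested compounds, cut at about 3.7% in these data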;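 note: PTEN knockout HCT116 line with beta catenin targeted HCT116 as companion control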
HUVEC inhibit: blocks proliferation of human endothelial cells; AID 648; HUVEC proliferation, CellTiter-Glo luminescence, 72 h; stronger effect = lower value; actives 1.1% (n = 86,000); viability, % at 10 µM (by protocol);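 active = viability at or below 30%; inactive = viability above 30%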
Fibroblast inh: blocks proliferation of human lung fibroblasts; LL 47 human lung fibroblast viability, ATP luminescence; stronger effect = lower value; viability, % at 10 µM; actives 1.1% (n = 85,000);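 active = viability at or below 50% in the single dose screen; inactive = viability above 50%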;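 note: compound exposure lasted 72 h before the ATP readout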
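test system = LL 47 human lung fibroblasts | amount = 1,150 fibroblasts seeded per well | medium = 15% FBS in IMEM | times = overnight cell rest, 72 h compound treatment at 37 °C | measured by = CellTiter-Glo luminescence measuring cellular ATP | read-out = viability percentage against median untreated-cell control | benchmarks = cell-only wells, no compound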
Hits are given with their value; – = inactive; · = not tested or not shown. The full list was thinned out, with hits kept by preference.

SMILES	bCat KO growth	H69AR inhibit	PTEN del growth	HUVEC inhibit	Fibroblast inh
O=C(CCC(=O)c1cccs1)Nc1ccc(F)c(F)c1F	–	–	–	–	–
COc1cc2c(-c3ccc(O)cc3)nc3c(c(C)nn3-c3ccccc3)c2cc1OC	1.0	·	1.2	·	·
O=C1C=C(NCCN2CCOCC2)C(=O)c2cnccc21	1.8	·	1.9	·	·
CCn1c(SCC(=O)OCC(=O)N2c3ccccc3NC(=O)C2(C)C)nnc1-c1ccco1	–	–	–	–	–
Cc1ccc(NC(=O)c2oc3ccc(S(=O)(=O)N4CCOCC4)cc3c2C)cc1C	–	37	–	–	–
Cc1c(C(=O)Nc2ccc(F)cc2)oc2ccc(S(=O)(=O)N3CCCC3)cc12	–	–	–	–	–
Cc1ccccc1N1CCN(C(=O)c2ccc(Oc3ccc(C(F)(F)F)cn3)cc2)CC1	–	·	–	·	·
CCOC(=O)c1c(CC(C)C)csc1NC(=O)COC(=O)c1cc(OC)c(OC)cc1[N+](=O)[O-]	–	·	–	·	·
Oc1c(C(Nc2ccccn2)c2ccccn2)ccc2cccnc12 (stereo not given)	3.0	6.4	2.5	–	5.0
O=S(=O)(c1ccc2c(c1)OCCO2)N1CCC(c2nc3ccc(Cl)cc3[nH]2)CC1	–	15	–	–	–
CCOC(=O)c1sc(NC(=O)c2ccc(S(=O)(=O)N3CCCCC3)cc2)nc1-c1ccccc1	–	·	–	·	·
O=C1CC(c2cccs2)c2cc3c(cc2N1)OCCO3 (stereo not given)	–	18	–	–	–
COc1ccc(N2C(=O)CC(Sc3ncn[nH]3)C2=O)c(OC)c1 (stereo not given)	–	1.6	–	–	–
CCn1c2ccccc2c2nnc(SCc3ccccc3)nc21	–	–	–	–	–
CC(C)(C)c1ccc(O)c(/C=N\O)c1	–	25.1	–	–	–
CCOC(=O)C(C)(C)N(Cc1cccc(C)c1)S(=O)(=O)c1ccc(Cl)c([N+](=O)[O-])c1	1.7	·	3.3	·	·
O=C(Nc1ccc(C(F)(F)F)cc1)c1cccnc1N1CCOCC1	–	38.6	–	–	–
C[C@@H](NC(=O)c1coc(=O)c(Br)c1)c1ccccc1	–	3.7	–	–	–
CCc1cc2cc3c(cc2nc1SCC(=O)Nc1cc(C)on1)OCO3	–	30	–	–	–
Brc1ccccc1-c1nnc(SCc2nc3ccccc3s2)o1	–	·	–	·	·
Cc1cccc(N(C)C(=O)c2cc3cc4ccc(C)cc4nc3o2)c1	–	18.6	–	–	–
Cc1ccccc1NC(=O)CC1SC(=O)N(c2ccccc2)C1=O (stereo not given)	–	–	–	–	–
CC(C)CC(NC(=O)C(NC(=O)C(Cc1ccc(OCc2ccccc2)cc1)NC(=O)OC(C)(C)C)C(C)C)C(N)=O (stereo not given)	5.5	·	–	·	·
CC(=O)Nc1cccc(Oc2cc(C#N)c(C#N)cc2N2CCCCCC2)c1	–	31.6	–	–	–
CCOC(=O)N1CCC(NS(=O)(=O)c2cc(Br)cc3c2N(C(=O)CC)CC3)CC1	–	–	–	–	–
SMILES	bCat KO growth	H69AR inhibit	PTEN del growth	HUVEC inhibit	Fibroblast inh
CC1(c2ccccc2)CC(C)(C)N2C(=O)/C(=C3\SC(=S)NC3=O)c3cccc1c32 (stereo not given)	–	·	–	·	·
Cc1ccc(-n2c(SCC(=O)Nc3cc(C)on3)nc3c([nH]c4ccccc43)c2=O)cc1	–	17	–	–	–
O=C(CCc1ccccc1)NC(NC(=S)Nc1ccc(Br)cc1)C(Cl)(Cl)Cl (stereo not given)	–	8.3	–	–	–
CC(=O)Nc1ccc(S(=O)(=O)N2CCOCC2)cc1	–	–	–	–	–
O=C(NNC(=O)c1ccc([N+](=O)[O-])o1)c1ccccc1	–	–	–	–	43.4
Cc1cc(C)c(-c2csc(NC(=O)c3n[nH]c(=O)c4ccccc34)n2)c(C)c1	–	·	–	·	·
CC1(C)CC2CC(C)(CN2C(=O)c2cc(-c3ccccc3O)on2)C1 (stereo not given)	–	16	–	–	–
Cc1ccc(C(=O)NNC(=O)CCN2C(=O)C3CCCCC3C2=O)cc1 (stereo not given)	–	·	–	·	·
CCOc1nc(NC(=O)NC(=O)c2ccccc2)nc(-c2ccccc2)n1	–	·	–	·	·
CCSc1nnc(NC(=O)CSc2nnc(-c3c[nH]c4ccccc34)n2C)s1	–	–	–	–	–
CCOc1ccccc1C(=O)Nc1cccc(-c2nnc(-c3ccccc3)o2)c1	–	8.7	–	–	–
O=C(N/N=C1/CC2C=CCC12)c1ccco1 (stereo not given)	–	·	–	·	·
Cc1nc2ccccc2c(=O)n1/N=C/c1cn(-c2ccccc2)nc1-c1cccs1	–	35.2	–	–	–
FC(F)(F)c1nc2nncn2c2c1CCCCC2	–	–	–	–	–
CCCOc1c(OC)cccc1C1CC(=O)Nc2cc3c(cc21)OCCO3 (stereo not given)	–	14.7	–	–	–
C=COC(=O)CSc1nc(-c2cccs2)ccc1C#N	–	–	–	–	–
O=C1C(=O)c2c(C(=O)c3ccccc3)coc2-c2ccccc21	1.8	0.5	1.5	3.2	36
COc1ccc2[nH]c(=O)c(CN(Cc3ccco3)C(c3nnnn3Cc3ccccc3)C(C)C)cc2c1 (stereo not given)	–	–	3.1	–	–
CC(=O)Nc1ccc2c(c1)C(=O)c1ccccc1C2=O	–	·	–	·	·
O=C(Nc1ccc2c(c1)OCCO2)NC1(C(F)(F)F)Oc2ccccc2O1	–	–	–	–	–
COc1cc(-c2nnn(CC(=O)N3CCOCC3)n2)cc(OC)c1OC	–	–	–	–	–
O=C(Nc1nnc(-c2ccccc2SCc2ccccc2F)s1)Nc1ccccc1F	1.3	16	1.4	–	26
CCCCNCC(=O)Nc1ccc(NC(=O)CNCCCC)cc1	–	–	–	–	–
COc1ccc(-c2cc(-c3ccc(C)cc3)nc(SCc3nnc(-c4ccccc4)o3)c2C#N)cc1OC	1.5	·	1.3	·	·
Cc1ccc2c(c1)c1c(n2CC(O)Cn2c(C)nc3ccccc32)/C(=N\O)CCC1 (stereo not given)	–	2.7	–	3.4	–
SMILES	bCat KO growth	H69AR inhibit	PTEN del growth	HUVEC inhibit	Fibroblast inh
CCOC(=O)C1CCN(c2ncnc3c2[nH]c2cccc(OC)c23)CC1	–	23	–	–	–
O=C(c1ccccc1)c1coc2ccc(O)c(Cl)c12	–	–	–	–	–
O=C1CN(c2ccc(Cl)cc2)C(=O)CN1NC(=S)Nc1ccc(Cl)cc1	–	·	–	·	·
CC(C)(C)c1nnc2sc(SCCN3C(=O)c4ccccc4C3=O)nn2c1=O	–	–	–	–	–
COc1ccccc1C(=O)NC(=Nc1nc2ccccc2o1)NC(=O)c1ccccc1OC	2.5	18	2.1	14	–
COc1ccc(-c2cc(-c3ccc(OC)c(OC)c3)n[nH]2)c(O)c1	–	–	–	–	–
